High-throughput results: PubChem BioAssay, Broad Institute
An excerpt weighted towards active compounds, which were near 1.3% of everything screened.
RAD54 inh: inhibitors of human RAD54 branch migration; Q92698; RAD54 Holliday junction branch migration, FAM/BHQ fluorescence; inhibition, % at 10.4 µM; actives 0.14% (n = 360,000); AID 602329;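 active = mean normalized replicate activity at least 40 and at least half of replicates scoring 40 or more; inconclusive = only one of the two criteria met; inactive = mean below 40 and under half of replicates reaching 40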;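 also: inhibitors cause a drop in the FAM fluorescence signal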
Target sequence (Q92698 whole entry, looked up): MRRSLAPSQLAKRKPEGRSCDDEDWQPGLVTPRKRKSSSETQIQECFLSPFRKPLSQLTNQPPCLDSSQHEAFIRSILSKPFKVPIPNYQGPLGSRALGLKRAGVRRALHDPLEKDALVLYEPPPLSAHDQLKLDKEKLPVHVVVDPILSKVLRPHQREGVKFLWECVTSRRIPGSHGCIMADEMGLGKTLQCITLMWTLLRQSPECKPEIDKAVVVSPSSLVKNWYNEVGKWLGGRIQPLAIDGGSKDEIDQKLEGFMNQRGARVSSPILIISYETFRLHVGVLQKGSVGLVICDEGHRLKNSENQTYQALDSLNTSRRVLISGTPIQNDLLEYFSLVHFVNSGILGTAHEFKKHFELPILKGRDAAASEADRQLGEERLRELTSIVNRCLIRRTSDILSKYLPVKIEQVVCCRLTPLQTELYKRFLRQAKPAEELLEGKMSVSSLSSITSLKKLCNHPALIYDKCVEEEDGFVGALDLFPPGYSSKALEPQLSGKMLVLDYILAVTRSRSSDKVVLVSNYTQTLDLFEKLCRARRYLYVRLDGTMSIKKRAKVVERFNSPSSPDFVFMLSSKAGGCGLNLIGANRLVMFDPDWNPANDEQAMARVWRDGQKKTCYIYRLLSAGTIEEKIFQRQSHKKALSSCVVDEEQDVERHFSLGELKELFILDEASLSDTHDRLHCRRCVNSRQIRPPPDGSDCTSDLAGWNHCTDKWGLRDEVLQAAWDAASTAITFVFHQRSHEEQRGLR
RAD52 inh: RAD52 (human) annealing inhibition; P43351; inhibition, % at 18.7 µM; recombinant RAD52 DNA annealing, FRET fluorescence; actives 0.46% (n = 360,000); AID 651710;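 active = every replicate showing at least 50% inhibition; inconclusive = mean inhibition at least 50% but not in every replicate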
PAX8 inh HTS: lowers PAX8-driven luciferase in RMG-I cells. RMG-I TPO-luciferase reporter, SteadyGlo, 24 h. inhibition, % at 12.6 µM. actives 1.2% (n = 360,000);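 active = mean replicate inhibition at least 60% with every replicate also reaching 60%; inconclusive = only one of the two criteria is met; inactive = mean below 60% and not all replicates reaching 60%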;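 also: luciferase light reporting Pax8 driven TPO promoter activity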
FN deposit inh: fibronectin deposition inhibition; AH1F fibroblasts, Alexa488-fibronectin deposition fluorescence, overnight; inhibition, % at 12.6 µM; actives 0.086% (n = 350,000);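 active = mean inhibition across replicates of 30% or more, regardless of how many single replicates reach that level; inconclusive = mean under 30% yet at least half of replicates reach 30%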
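Material: AH1F fibroblasts assembling fluorescent fibronectin matrix; amount: 10000 AH1F cells/well; medium: DMEM, 2% serum; reagent: Alexa488-fibronectin, 24 nM final in well; dosing: single compound dose, delivered by pin transfer; incubation: 1 h adhesion, overnight exposure; detection: fluorescence after three HBSS washes, excitation 485 nm, emission 525 nm; measure: fibronectin deposition inhibition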
RAD52 DNA ctr: counter-screen for RAD52 inhibitors: DNA binding compounds | shares compounds with RAD52 inh | Salmon sperm DNA/acridine orange FP displacement | AC50, µM | actives 8% (n = 1,000) | AID 652128;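 active = fitted half-maximal concentration for signal loss at or below twice the highest dose tested, in every separate run, actives reach about 64 µM in these data; inconclusive = runs disagree, or flat partial signal loss, or poor fit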
Hits are given with their value; 0 = inactive; ? = inconclusive; - = no result shown; ! = not active in a repeat.

SMILES	RAD54 inh	RAD52 inh	PAX8 inh HTS	FN deposit inh	RAD52 DNA ctr
CCOC(=O)N1CCN(Cc2ccccc2Cl)CC1	0	-	-	-	-
COc1ccc2[nH]c3c(C)c4ccncc4c(C)c3c2c1	0	99.6	-	-	0
CCN1CCN(Cc2ccc(NC(=O)c3cc(NC(=O)c4cncc(-c5cccs5)c4)cc(OC)c3)cc2C(F)(F)F)CC1	0	75.8	0	0	0
Cc1ccc(C(=O)N/C(=C\c2ccc(-c3ccc(Cl)cc3)o2)C(=O)NCCCN(C)C)cc1	-	52	0	0	0
CCN1CCn2c3c(c4cc(Cl)ccc42)CCCC31 (centres undefined)	0	-	-	0	-
CCC(=O)N1CCN(c2ccc(Cl)cc2NC(=O)c2ccc([N+](=O)[O-])o2)CC1	0	0	0	-	-
CCOc1ccc(CCNC(=O)C2CCN(c3nnc(-n4cccc4)s3)CC2)cc1	0	0	0	0	-
Oc1c(CNc2ccccc2)cc(COCc2ccccc2)c2cccnc12	0	0	0	0	-
CC(=O)NC(c1ccc(F)c(F)c1)c1nc(-c2cccs2)cs1 (centres undefined)	0	0	0	0	-
COC(=O)[C@]12C[C@H](CC(=O)N3CCN(C(=O)c4ccco4)CC3)C(=O)N(Cc3ccc4c(c3)OCO4)C1=C[C@H](C(C)(C)C)O[C@@H]2C	-	0	0	0	-
COc1ccccc1-c1ccc([C@H]2[C@@H](CO)N3CCCCN(C(=O)c4ccncc4)C[C@@H]23)cc1	0	0	0	-	-
CCCCCCCCCCOC(=O)Cn1c(COc2ccccc2)[n+](C)c2ccccc21	?	70.1	70.9	0	0
CN(C)c1cccc2cccc(N(C)C)c12	0	93.4	0	0	0
COCCNc1oc(/C=C/c2cccs2)nc1S(=O)(=O)c1ccccc1	0	0	0	-	-
Cc1cc(N2CCOCC2)nc2ccc(NC(=S)NC(C)C)cc12	0	52.8	0	0	0
CO[C@H]1CC[C@@H]2CCOc3c(C#N)cccc3C(=O)N(C)CC3(CCCCC3)CC(=O)N(C)C[C@@H]1O2	0	0	0	0	-
CN1CCN(CCCNC(=O)c2ccc(/C=C3/Sc4ccccc4N(Cc4cccc(Cl)c4)C3=O)cc2)CC1	0	68.1	0	0	0
C#CCOCCOCCOCCNc1nc(N2CCN(C(=O)[C@H](CCCCN)n3cc(CN)nn3)CC2)nc(N2CCN(C(=O)[C@H](CO)n3cc([C@@H](N)C(C)C)nn3)CC2)n1	0	60	0	0	0
COc1ccccc1C1CC(c2ccc(Br)cc2)=NN1C(=O)c1cccnc1 (centres undefined)	-	-	0	0	-
CC(=O)OCn1ncc(N2CCOCC2)c(Br)c1=O	0	94	0	0	0
COc1cccc2[nH]c3c(=O)[nH]cnc3c12	0	0	0	0	-
CCN1CCN(Cc2ccc(NC(=O)c3cc(NC(=O)c4ccno4)cc(OC)c3)cc2C(F)(F)F)CC1	0	56.5!	0	0	0
C[C@@H]1CN([C@H](C)CO)S(=O)(=O)c2ccc(C#Cc3ccc(F)cc3)cc2O[C@@H]1CN(C)C(=O)NC1CCCC1	0	0	-	0	-
CCN(CC)CCNC(=O)c1ccc(NC(=O)c2cccc(S(=O)(=O)N3CCc4ccccc43)c2)cc1	-	50	-	0	0
CCN(CC)CCNC(=O)c1ccc(NC(=O)c2cccc(S(=O)(=O)N3c4ccccc4CC3C)c2)cc1 (centres undefined)	0	0	0	0	-
SMILES	RAD54 inh	RAD52 inh	PAX8 inh HTS	FN deposit inh	RAD52 DNA ctr
CCOc1ccc(NC(=O)c2ccc(N3CC4CC(C3)c3cccc(=O)n3C4)c(NC(=O)c3ccncc3)c2)cc1 (centres undefined)	0	0	0	0	-
C[C@@H]1CN([C@H](C)CO)C(=O)c2cc(NC(=O)Nc3ccc(F)cc3)ccc2O[C@H]1CN(C)Cc1ccc(Oc2ccccc2)cc1	0	0	-	-	-
COc1ccc(NC(=S)NC23CN4CN(CN(C4)C2)C3)c(OC)c1	-	86	0	0	0
C[C@@H]1CN([C@H](C)CO)C(=O)c2cccc(NC(=O)c3nc4ccccc4s3)c2O[C@H]1CN(C)CC1CCCCC1	0	0	-	0	-
COc1ccc2c3c(n(C)c2c1)[C@@H](CO)N(C(=O)CN(C)C)CC31CCN(S(C)(=O)=O)CC1	-	0	0	0	-
Cc1ccc(S(=O)(=O)Nc2ccc3c(c2)C(=O)N([C@@H](C)CO)C[C@@H](C)[C@@H](CN(C)S(=O)(=O)c2ccccc2)O3)cc1	0	0	0	-	-
COCCN1CCn2c(nc3cc(NC(C)=O)ccc32)C1	0	0	0	0	-
CN(C)CCCN(C(=O)CCOc1ccccc1)c1nc2c(F)cccc2s1	-	96	87	0	0
COc1ccc(CC(=O)N/N=C(\C)CC(=O)Nc2ccc(N(C)C)cc2)cc1OC	-	0	0	0	-
C[n+]1c2n(c3ccccc31)N=C(c1cc(C(C)(C)C)c(O)c(C(C)(C)C)c1)CS2	-	60.0	92.4	-	0
Cc1ccc(-n2ccnc(SCC(=O)NC3CCCC3)c2=O)cc1F	0	0	0	0	-
CC[N+](CC)(CC)CCCCOc1ccc2c(c1)C(=O)c1cc(OCCCC[N+](CC)(CC)CC)ccc1-2	99	102	0	0	21µM
CN(C)CCCNc1oc(/C=C/c2cccs2)nc1S(=O)(=O)c1ccccc1	0	51.8	0	0	0
C[C@@H](NC(=O)C[C@H]1CC[C@@H]2[C@H](COC[C@@H](O)CN2Cc2cc(F)ccc2F)O1)c1ccccc1	0	0	0	0	-
C[C@@H]1CN([C@H](C)CO)S(=O)(=O)c2ccc(C#Cc3ccccc3F)cc2O[C@H]1CN(C)C(=O)Cc1ccccc1	0	0	?	-	-
CC(C)(C)C(=O)Nc1cc2c3c(c1)CCN3C(=O)CC2	0	0	0	0	-
NS(=O)(=O)c1cccc(NC(=S)NC(=O)c2cccc([N+](=O)[O-])c2)c1	0	0	0	-	-
CN(C)CCNC(=O)c1csc(Nc2cccc3ccccc23)n1	0	51	0	0	0
COC(=O)C1=C(C)N(Cc2cccc(C(F)(F)F)c2)C(=NCc2cccc(C(F)(F)F)c2)NC1c1ccc(Cl)cc1 (centres undefined)	-	67	0	0	0
CNC(C)C(=O)NC(C(=O)N1CCCC1C(=O)Nc1ccc2[nH]ccc2c1)C(C)C (centres undefined)	0	95.6	0	0	0
CCCN1CCN(CCCNC(=O)C2CCN(c3nnc(-n4c(C)ccc4C)s3)CC2)CC1	0	58.3	0	0	0
CCN(CC)CCNc1ccc(C)c2sc3ccc(O)cc3c(=O)c12	-	75.7	0	0	10.1µM
CCCCCCCCCCCCCCCC[N+](C)(C)CC	51.0	81.2	107.4	0	?
FC(F)(F)c1cc(CCN2CCNC[C@H]2Cc2cccc3ccccc23)cc(C(F)(F)F)c1	0	60.1	0	0	0
NC(=O)[C@H]1[C@@H]2C(=O)O[C@@H](c3ccccc3)[C@@H](c3ccccc3)N2[C@@H](c2ccc(O)cc2)[C@]12C(=O)Nc1ccc(C#CCCO)cc12	0	0	-	-	-
SMILES	RAD54 inh	RAD52 inh	PAX8 inh HTS	FN deposit inh	RAD52 DNA ctr
COc1cccc2c3cccc(OC)c3c3[nH]cnc3c12	-	85.8	0	0	0
COc1cc(NC(=O)c2ccc(N3CC4CC(C3)c3cccc(=O)n3C4)c(NC(=O)c3ccncc3)c2)cc(OC)c1OC (centres undefined)	0	84.8	0	0	0
Cc1cc(C)cc(C(O)c2ncc(-c3ccc(C(F)(F)F)cc3)[nH]2)c1 (centres undefined)	0	0	0	0	-
CN(CC(=O)NCC1CCCO1)S(=O)(=O)c1ccc2ccccc2c1 (centres undefined)	0	0	-	0	-
Cc1cc(C)c2nc(N(CCCN(C)C)C(=O)c3ccc4c(c3)CCCC4)sc2c1	-	58	0	-	0
CCOC(=O)c1c(NC(=O)c2ccc(S(=O)(=O)N3CCOCC3)cc2)sc2c1CC(C)(C)NC2(C)C	0	0	0	0	-
O=C(N[C@@H]1CC[C@@H](CCNS(=O)(=O)c2ccc(F)cc2)O[C@H]1CO)C1CCOCC1	0	0	0	-	-
NC(N)=Nc1ccc(C=C2C=Cc3ccccc32)cc1	-	65.9	0	0	0
Cc1ccc(Nc2c(-c3ccccn3)nc3ccc(C)cn23)cc1	0	0	0	0	-
COC(=O)C1=C(C)N(Cc2ccc(C(F)(F)F)cc2)C(=NCc2ccc(C(F)(F)F)cc2)NC1c1ccccc1 (centres undefined)	-	59	0	0	0
CCCCNC(=S)N(C)/N=C/c1ccc(OCC(=O)Nc2ccc(OC)cc2)c(OC)c1	-	0	0	0	-
